# Measured values gathered from unrelated publications.
# Compare with care: the assays were run in different laboratories.
# Target: Serine/threonine-protein kinase TAO1 (TAOK1, Homo sapiens, UniProt Q7L7X3)
# One construct used (Q7L7X3 1-1001): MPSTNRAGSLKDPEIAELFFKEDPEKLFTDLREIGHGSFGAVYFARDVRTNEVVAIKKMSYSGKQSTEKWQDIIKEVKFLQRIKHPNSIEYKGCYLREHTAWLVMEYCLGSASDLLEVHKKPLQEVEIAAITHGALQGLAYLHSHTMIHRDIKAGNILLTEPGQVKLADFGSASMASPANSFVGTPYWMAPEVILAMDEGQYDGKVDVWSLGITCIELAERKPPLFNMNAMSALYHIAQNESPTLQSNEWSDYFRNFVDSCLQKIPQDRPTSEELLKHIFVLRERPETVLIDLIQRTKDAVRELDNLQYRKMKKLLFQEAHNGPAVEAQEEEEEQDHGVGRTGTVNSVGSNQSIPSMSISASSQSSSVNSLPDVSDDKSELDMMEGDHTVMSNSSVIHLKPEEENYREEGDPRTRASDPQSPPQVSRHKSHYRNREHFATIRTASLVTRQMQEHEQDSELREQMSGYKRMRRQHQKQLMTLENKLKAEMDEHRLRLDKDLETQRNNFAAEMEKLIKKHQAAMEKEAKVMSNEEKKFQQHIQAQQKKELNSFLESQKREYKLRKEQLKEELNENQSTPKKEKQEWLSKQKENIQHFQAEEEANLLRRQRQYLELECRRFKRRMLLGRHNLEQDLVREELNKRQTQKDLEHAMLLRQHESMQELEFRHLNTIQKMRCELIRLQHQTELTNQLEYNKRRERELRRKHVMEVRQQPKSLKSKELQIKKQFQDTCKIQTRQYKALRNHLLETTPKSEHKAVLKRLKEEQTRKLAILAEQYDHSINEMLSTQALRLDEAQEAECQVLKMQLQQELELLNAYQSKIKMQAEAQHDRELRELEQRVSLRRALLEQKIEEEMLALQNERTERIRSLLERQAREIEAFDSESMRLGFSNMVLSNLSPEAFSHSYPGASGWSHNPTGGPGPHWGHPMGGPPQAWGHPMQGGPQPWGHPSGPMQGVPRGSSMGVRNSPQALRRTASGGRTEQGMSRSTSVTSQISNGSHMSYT
SMILES,test,setting,remaining binding
O=C(NCCCN1CCOCC1)c1ccc(Nc2nccc(-c3cc4ccccc4s3)n2)cc1,"binding, competition with immobilised ligand",1 µM,82%
Cc1cnn2ncc(-c3ccnc(N(C)C)n3)c2c1,binding,1 µM,92%
CN([C@@H]1CCc2c(CC(=O)O)c3ccccc3n2C1)S(=O)(=O)c1ccc(F)cc1,"cell-free assay, competition with immobilised ligand",1 µM,93%
CNC(=O)[C@@H]1CC[C@@H](n2c(-c3ccc4cnccc4c3)nc3ccc(C(=O)NCc4cccc(C(N)=O)c4)cc32)C1,"binding, competition with immobilised ligand",1 µM,100%
c1cnn2ncc(-c3ccnc(N4CCC45COC5)n3)c2c1,binding,1 µM,58%
CN(C(=O)c1ccccc1)c1cc(N(C)c2ccc3c(c2)CCc2ccc(C(=O)NCCN4CCOCC4)cc2C3=O)ccc1F,"cell-free assay, competition with immobilised ligand",1 µM,81%
N[C@H]1CCN(c2nccc(-c3cnn4ncccc34)n2)C1,binding,1 µM,87%
O=C(O)[C@@H]1[C@@H](Cn2nnc3ccccc3c2=O)CC[C@H]1C(=O)c1ccc(OCCC2CCOCC2)cc1,"cell-free assay, competition with immobilised ligand",1 µM,100%
CN(c1nccc(-c2cnn3ncccc23)n1)C1CC1,binding,1 µM,100%
CNCc1ccccc1-c1csc([C@H](C)Nc2nc(C)nc3cc(OC)c(OC)cc23)c1,"cell-free assay, competition with immobilised ligand",1 µM,100%
c1cncc(-c2cccc(Nc3nccc(NC4CCCCC4)n3)c2)c1,"binding, competition with immobilised ligand",10 µM,97%
O=C(NCCCN1CCOCC1)c1ccc(Nc2ncc(Cl)c(-c3ccc(Cl)s3)n2)cc1,"binding, competition with immobilised ligand",1 µM,43%
C[C@@H]1CCN(c2nccc(-c3cnn4ncccc34)n2)C1,binding,1 µM,83%
Nc1ncc2c(n1)-c1c([nH]c3ccc(C#CC4CC4)cc13)CCCC2,"binding, competition with immobilised ligand",1 µM,97%
COc1ncc2cc3ccccc3nc2c1C#N,"cell-free assay, competition with immobilised ligand",5 µM,100%
CCN1CCN(Cc2ccc(C(=O)Nc3ccc(C)c(Oc4ccc5c(c4)CC(=O)N5)c3)cc2C(F)(F)F)CC1,"binding, competition with immobilised ligand",1 µM,100%
O=C(NCc1ncc(C(F)(F)F)cc1Cl)c1ccc2c(c1)C1(CCS(=O)(=O)CC1)[C@@H](C1CC1)N2S(=O)(=O)c1ccc(F)cc1,"cell-free assay, competition with immobilised ligand",1 µM,91%
O=C(Nc1c[nH]nc1C(=O)NC1CCNCC1)c1cc(F)cc(F)c1,"binding, competition with immobilised ligand",1 µM,80%
O=C1CCc2cc(Nc3cc(OC4CCOCC4)c([N+](=O)[O-])cc3Cl)ccc2N1,"cell-free assay, competition with immobilised ligand",1 µM,81%
O=C(c1ccc(Nc2nccc(-c3cc4ccccc4s3)n2)cc1)N1CCC(N2CCCC2)CC1,"binding, competition with immobilised ligand",1 µM,82%
CC1CCCN1c1nccc(-c2cnn3ncccc23)n1 (stereo not shown),binding,1 µM,100%
CC(=O)Nc1c(C(C)=O)c(=O)n(C)c2nc(-c3ccc(Cl)cc3Cl)c(-c3ccc(Cl)cc3)cc12,"cell-free assay, competition with immobilised ligand",1 µM,89%
